Measured values reported in ChEMBL document CHEMBL1143599, “Design, synthesis, and antiviral activity of adenosine 5'-phosphonate analogues as chain terminators against hepatitis C virus” (J Med Chem, 2005).

Tests used:
[1] = Cytotoxicity determined in Huh 7 cells; assay type: cell-based; details: human
How it was run: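 Huh7 cells; viability read by colorimetric MTT assay. CC50 taken as the concentration that cuts cell viability by 50%.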

[2] = Effective concentration against Huh 7 cells; assay type: functional, cell-based, Homo sapiens
How it was run: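 HCV subgenomic replicon cells with luciferase readout, seeded at 6000 cells/well, compound added right after seeding, 48 h incubation. Cells then lysed and luciferase activity in lysate measured. Replicon RNA reduction inferred from the luciferase drop; EC50 is the concentration giving 50% reduction of viral replication.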

Compound	EC50 [2] [µM]	CC50 [1] [µM]
Nc1ncnc2c1ncn2[C@@H]1O[C@H](CCP(=O)(O)O)[C@@H](O)[C@H]1O	200	> 300
Nc1ncnc2c1ncn2[C@@H]1O[C@H](OCP(=O)(O)O)[C@@H](O)[C@H]1O	65	> 300

These reach a lower EC50 [2]. Values come first.

EC50 [2] [µM]	Compound	CC50 [1] [µM]
25	CC(C)(C)C(=O)SCCOP(=O)(CC[C@H]1O[C@@H](n2cnc3c(N)ncnc32)[C@](C)(O)[C@@H]1O)OCCSC(=O)C(C)(C)C	30
30	Nc1ncnc2c1ncn2[C@@H]1C[C@H](OCP(=O)(O)O)[C@@H](O)[C@H]1O	300
35	C[C@@]1(O)[C@H](O)[C@@H](CCP(=O)(O)O)O[C@H]1n1cnc2c(N)ncnc21	> 300
